CHRM1 agonist: agonists of human M1 muscarinic receptor; P11229; CHO-K1 hM1, Fluo-8 calcium fluorescence, agonist mode; 0% DMSO, 100% acetylcholine EC100; activation, % at 3 µM; 0.33% of 360,000 active;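 active = activation above the run's mean compound activation plus 3 SD, cut at about 16% in these data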;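 also: peak over basal fluorescence ratio within a 140 s kinetic read after compound addition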
Target sequence (P11229 whole entry, looked up): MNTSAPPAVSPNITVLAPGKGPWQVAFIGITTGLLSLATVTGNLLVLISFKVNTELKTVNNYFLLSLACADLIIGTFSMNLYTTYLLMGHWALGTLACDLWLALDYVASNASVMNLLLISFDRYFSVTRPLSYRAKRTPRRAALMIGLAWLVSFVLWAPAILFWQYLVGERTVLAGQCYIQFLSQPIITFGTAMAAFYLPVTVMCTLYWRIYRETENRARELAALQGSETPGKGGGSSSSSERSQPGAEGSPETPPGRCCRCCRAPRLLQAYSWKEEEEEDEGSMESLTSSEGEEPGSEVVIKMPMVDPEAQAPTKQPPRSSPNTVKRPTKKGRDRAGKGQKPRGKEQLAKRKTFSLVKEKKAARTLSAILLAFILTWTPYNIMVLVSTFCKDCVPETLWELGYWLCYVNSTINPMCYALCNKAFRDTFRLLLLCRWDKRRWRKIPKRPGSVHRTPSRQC
M1 antag: human CHRM1 antagonism; AID 588852; P11229; inhibition, % at 3 µM; 1.3% of 360,000 active; CHO-K1 hM1, Fluo-8 calcium fluorescence, ACh EC80 antagonist;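 active = percent inhibition above its own plate's cutoff, namely the mean of that plate's compound wells plus 3 SD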;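 also: peak over basal fluorescence ratio during 140 s after agonist addition; 0% = ACh EC80 plus DMSO and 100% = DMSO alone without agonist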
HTR2A ag: activates the mouse 5-HT2A serotonin receptor | CHO-K1 mHTR2A beta-arrestin complementation, luminescence; percent of 30 µM serotonin response | 0.66% of 360,000 active | activation, % at 7.6 µM;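 active = activation above a run cutoff, the mean activation of all tested compounds plus 3 SD, cut at about 14% in these data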;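 also: 0% = plate median of compound wells and 100% = 30 µM serotonin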
M1 PAM: potentiates human M1 receptor response to acetylcholine; CHO-K1 hM1, Fluo-8 calcium fluorescence, ACh EC20; 0% = ACh EC20, 100% = maximal ACh; P11229; activation, % at 3 µM; 0.088% of 360,000 active; in the data active = activation above about 19%, passing the limit was not always enough
TAAR1 antagonist: human TAAR1 antagonism. Q96RJ0. CHO RD-HGA16 TAAR1, Fluo-8 calcium fluorescence, antagonist. inhibition, % at 3 µM. 1.5% of 360,000 active;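 active = inhibition above a per-plate cutoff, the mean inhibition of test compounds on that plate plus 3 SD, cut at about 49% in these data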;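 also: 0% = DMSO plus EC80 beta-PEA response and 100% = DMSO alone without agonist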
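Test system – hTAAR1-expressing CHO RD-HGA16 cells, Gα16-coupled · Reagent – β-PEA at EC80 concentration, post-compound challenge · Compound dosing – 3 µM, single point · Timing – 140 s kinetic read after compound, 140 s after agonist · Detection – Fluo-8 intracellular calcium dye fluorescence, real-time kinetic reads · Control set – DMSO and EC80 PEA controls · Repeats – n of 1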
TAAR1 ag: human TAAR1 agonism. Q96RJ0. CHO RD-HGA16 TAAR1, Fluo-8 calcium fluorescence; vehicle wells 0%, saturating PEA agonist 100%. activation, % at 3 µM. 0.99% of 360,000 active;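 active = activation above the mean activation of all test compounds in the run plus 3 SD, cut at about 38% in these data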
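Assay system: CHO-derived RD-HGA16 cells with stable Gα16 and human TAAR1; timing: 17-24 h seeding, 75 min 37 °C dye, 30 min RT; read-out: % activation from peak over basal fluorescence ratio, DMSO-to-PEA scaled; measured by: kinetic Fluo-8 calcium fluorescence; benchmarks: low control DMSO, high control PEA (EC100); doses: 3 µM single concentration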
TAAR1 ag confirm: human TAAR1 agonism, confirmed. AID 651783. CHO RD-HGA16 TAAR1, Fluo-8 calcium fluorescence; scaled: DMSO 0%, maximal phenethylamine 100%. activation, % at 3 µM. 82% of 2,400 active. shares compounds with TAAR1 ag;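 active = activation above a cutoff set at the run's mean compound activation plus 3 SD, cut at about 39% in these data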
Ga16 nonsel ag: counter-screen for TAAR1 agonists: nonselective agonists in parental cells; CHO-Ga16 parental, Fluo-8 calcium fluorescence; normalized to maximal ATP response, DMSO zero; shares compounds with TAAR1 ag; 50% of 2,400 active; activation, % at 3 µM;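 active = activation above the run cutoff, the mean activation over all tested wells plus 3 SD, cut at about 12% in these data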;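 also: 0% = DMSO wells and 100% = maximal ATP response on the peak over basal ratio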
TAAR1 desens: TAAR1 response desensitization, agonist counter-screen; shares compounds with TAAR1 ag; CHO RD-HGA16 hTAAR1, Fluo-8 calcium, beta-PEA response inhibition; inhibition, % at 3 µM; 46% of 2,400 active; AID 651951;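 active = inhibition above the run cutoff, the mean inhibition of all test compounds plus 3 SD, cut at about 49% in these data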;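 also: beta-PEA stimulus applied at its EC80; loss of beta-PEA calcium signal after compound pretreatment read as receptor desensitization; 0% = DMSO with beta-PEA at EC80 and 100% = DMSO alone without agonist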
Ga16 nonsel ant: counter-screen for TAAR1 agonists: nonselective Ga16 antagonists | shares compounds with TAAR1 ag | CHO-Ga16 ATP-induced calcium, Fluo-8 fluorescence | inhibition, % at 3 µM | 39% of 2,400 active;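 active = inhibition above the plate's mean compound inhibition plus 3 SD, computed per plate, cut at about 22% in these data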;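 also: 0% = EC80 ATP with DMSO and 100% = DMSO wells without ATP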
An asterisk follows results filed as active; · = no result given. In the library only some 3.9% were active in any assay of this set; here they are far more common.

SMILES	CHRM1 agonist	M1 antag	HTR2A ag	M1 PAM	TAAR1 antagonist	TAAR1 ag	TAAR1 ag confirm	Ga16 nonsel ag	TAAR1 desens	Ga16 nonsel ant
O=C(Nc1ccccc1)Nc1ccc(Oc2cccnc2)nc1	3	-17	-7	12	-18	67*	90*	12*	80*	20
COc1ccc2c(c1)C=C(CN1CCN(C(C)C)C(CCO)C1)CO2 (configuration not stated)	·	·	·	·	-20	1	·	·	·	·
CN(C)CCCOC(=O)c1ccccc1	-8	2	-4	-3	-18	2	·	·	·	·
COc1cc2[nH]c(C(=O)N3CCc4ccccc4C3)cc2c(OC)c1OC	-6	-6	-7	1	-12	44*	72*	5	17	8
O=C(N[C@H](C(=O)N1CCC[C@H]1C(=O)NCCc1ccccc1Cl)c1ccccc1)c1ccco1	·	·	·	·	-13	41*	57*	1	60*	12
O=[N+]([O-])c1ccn(-c2nc(-c3ccccc3)cc(C(F)(F)F)n2)n1	-5	-4	-3	6	-6	50*	4	1	4	2
N#Cc1c(/N=C/c2ccco2)sc2c1CCC2	-3	-9	-1	9	-12	0	·	·	·	·
CC(C)N(C)c1ncnc2c1ncn2[C@H]1CN(CCc2ccccc2)C[C@@H](CO)O1	-4	-18	4	10	-13	48*	63*	6	6	7
CCc1ccc(Nc2cc(=O)n(C3CCCCC3)c(=O)[nH]2)cc1	20*	12	-3	-3	44	79*	108*	50*	81*	32*
Oc1ccc(Cl)cc1C=NCCc1ccccc1	-6	-4	12	7	·	·	·	-1	·	10
Brc1ccc2ncnc(Nc3cccc4ccccc34)c2c1	12	-5	1	2	1	53*	15	30*	2	5
O=C(C(=O)N1CCC(CNC(=O)C2COc3ccccc3O2)CC1)c1cccs1 (configuration not stated)	·	·	·	·	6	1	·	·	·	·
O=C(NCc1cc(C(F)(F)F)cc(C(F)(F)F)c1)c1cc(-c2cc(F)ccc2OCC2CCCO2)n[nH]1 (configuration not stated)	-2	-13	-2	8	-27	-1	·	·	·	·
CC(=O)Nc1cccc(C(=O)N/N=C/c2c[nH]c3ccccc23)c1	-1	-2	1	18	3	3	·	·	·	·
COc1ccc2cc(/C=N/NC(=O)CN(c3ccccc3OC)S(=O)(=O)c3ccccc3)c(Cl)nc2c1	·	·	·	·	15	10	·	·	·	·
CC(C)c1cc(C(=O)NCc2ccc(F)cc2)c(N)s1	·	·	-2	·	-9	-1	·	·	·	·
BrC(=C\c1ccccc1)/C=N/n1cnnc1	11	1	-2	4	18	98*	38*	37*	18	19
Cc1ccc([N+](=O)[O-])cc1NC(=O)c1ccccc1	-5	-8	0	9	6	-1	·	·	·	·
Cc1ccc(-c2nn(-c3ccccc3)cc2CSC(=N)N)cc1	0	0	-3	9	10	76*	84*	27*	47	25*
COC(=O)[C@@H](Cc1c[nH]c2ccccc12)NC(=O)c1ccc2c(c1)OCO2	2	2	3	1	-8	7	·	·	·	·
O=C(Nc1ccncc1)Nc1ccc(Cl)cc1	4	8	2	-5	50*	65*	91*	17*	84*	21
O=[N+]([O-])c1ccc(CNCc2cc(Cl)ccc2O)cc1	0	-4	-3	7	4	51*	60*	20*	20	12
S=C1SCN(CCc2ccccc2)CN1CCc1ccccc1	2	-10	9	14	86*	82*	90*	5	92*	15
COc1ccc(NC(=S)N2CCCC(c3nc4ccc(C)cc4[nH]3)C2)c(OC)c1 (configuration not stated)	-5	5	-2	2	-4	98*	0	1	-4	2
O=C(CNS(=O)(=O)c1ccc([N+](=O)[O-])cc1)N/N=C\c1ccc(O)cc1	8	-3	-2	25	68*	68*	101*	39*	89*	63*
SMILES	CHRM1 agonist	M1 antag	HTR2A ag	M1 PAM	TAAR1 antagonist	TAAR1 ag	TAAR1 ag confirm	Ga16 nonsel ag	TAAR1 desens	Ga16 nonsel ant
CCOc1ccccc1CN1CCNC(=O)C1CC(=O)N(C)CCc1ccccn1 (configuration not stated)	-3	4	-2	-4	-20	54*	60*	6	18	1
COc1ccc(NC(=O)N2CCCC(c3ccccc3)C2)cc1 (configuration not stated)	-5	-4	5	6	27	55*	61*	0	33	13
CCOC(=O)c1c(C)[nH]c(C(=O)CN2C(=O)NC3(CCCC3)C2=O)c1C	1	-9	0	5	-29	3	·	·	·	·
COc1cccc(NC(=S)N2CCN(C(c3ccccc3)c3ccccc3)CC2)c1	-10	20	-3	-22	-15	0	·	·	·	·
Cc1c(Cl)cccc1NC(=O)Cc1ccc([N+](=O)[O-])cc1	-6	-2	-2	2	18	56*	31	17*	15	13
CC1CCN(CC(=O)Nc2ccccc2C(=O)c2ccccc2)CC1	-12	-1	-8	2	-5	13	·	·	·	·
CCC(C)NCCOc1ccc(C(C)(C)c2ccccc2)cc1 (configuration not stated)	-6	26	-8	-17	-7	54*	69*	39*	34	26*

Screening data (PubChem)
